Results as given in ChEMBL document CHEMBL4513216, “Probing the Open Global Health Chemical Diversity Library for Multistage-Active Starting Points for Next-Generation Antimalarials” (ACS Infect Dis, 2020).

Assay: Toxicity liver stage against HepG2, at 10uM
Format: cell-based
Parameters: test concentration 10 uM, cell line HepG2-A16-CD81EGFP
Conditions: human, HepG2-A16-CD81EGFP cells; read-out: INHIBITION
Procedure, shortened: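 Uninfected HepG2-A16-CD81EGFP cells, 3 × 10^3 per well, 1536-well, plated on prespotted compound at 10 μM final, parasite-free screening media added to match infected plates; puromycin 10 μM positive, DMSO 0.5% negative; run in parallel with 48 h PbLuc assay at 37 °C, 5% CO2; viability by CellTiter-Glo luminescence, normalized to controls.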

| SMILES | cytotoxicity at 10 µM [%] |
| --- | --- |
| CN(C)[C@@H]1CCN(C(=O)c2ccsc2)[C@H]1Cc1cccnc1 | -66.7 |
| Cc1ccc(CNC(=O)CCSCc2csc(C)n2)cn1 | -10 |
| Cc1occc1C(=O)N1CCc2c(CNS(C)(=O)=O)cncc2C1 | 8.68 |
| O=C(NCC1(CO)CC1)c1ccccc1Cl | 5.47 |
| Cc1cc(C)c2cc(CNCc3ccc(C)o3)c3nn(C)c(=O)n3c2c1 | -1.83 |
| CC(C)n1ccnc1CN1CCCN(C(=O)c2nccnc2N)CC1 | -7.26 |
| COc1ncccc1NC(=O)NC(C)(C)c1ncc(C)s1 | -9.44 |
| Cc1ccccc1CN1CCC(c2nn(CCN)c3nccnc23)C1 (stereo not given) | -24.3 |
| O=C(C1CCCOC1)N1CCN(CC(F)(F)F)c2ccccc21 (stereo not given) | 8.09 |
| COCCCNC(=O)Nc1ncc(-c2cccc(OC)c2)n1CCOC | 18.6 |
| Cc1noc(C)c1CNCc1ccccc1N(C)C1CCN(C)CC1 | 4.69 |
| Cc1cnn(CC2CN(CC(=O)Nc3cc(C)no3)CCO2)c1 (stereo not given) | -6.13 |
| Cc1nc(C2CCCN2C(=O)c2cc3c(s2)CCCC3)no1 (stereo not given) | -11.2 |
| CCC[C@H]1CN(CCCO)C[C@@H]1NC(=O)Cn1cc(C)cn1 | 1.39 |
| Cc1cc(NCCNc2ncccc2C)n2nc(C)cc2n1 | 2.41 |
| COC(=O)c1ccc(NC(C)c2ccc3c(c2)CC(=O)N3)nn1 (stereo not given) | 3.82 |
| O=C(CCc1nc2ccccc2[nH]1)Nc1ccc2c(c1)OCC(=O)N2 | 17.9 |
| COc1ccc(-c2n[nH]c(C)c2CC(=O)NCCN2CCOCC2)cc1 | -13.4 |
| CNc1nc(N2CCN(C)C(CCO)C2)nc2c1CCC2 (stereo not given) | 2.66 |
| CN(Cc1cc2n(n1)CCNC2)Cc1cc(-c2ccccn2)no1 | 1.91 |
| Cc1cc(Cn2cc(C(C)Cc3ccc4c(c3)OCO4)nn2)n[nH]1 (stereo not given) | 5.92 |
| CN(C)C(=O)CO[C@H]1CN(Cc2cccc(F)c2)[C@@H]2CCCO[C@H]12 | -2.76 |

| SMILES | cytotoxicity at 10 µM [%] |
| --- | --- |
| COCCNC(=O)C1CN(Cc2ccsc2)Cc2ccnn2C1 (stereo not given) | -6.07 |
| Cn1c(NCC(=O)N2CCCCC2)c(C#N)c(=O)n(C)c1=O | 5.83 |
| Cn1ccc(CN2CCC(CC(=O)NC3CCCC3)CC2)cc1=O | -16.8 |
| O=C(O)[C@H]1OCC(=O)N(Cc2cccc(Cl)c2)[C@@H]1c1ccccc1 | 7.35 |
| COc1ccccc1OCC(=O)NCC(C)(O)C1CC1 (stereo not given) | -0.419 |
| CC1CN(Cc2ccccc2)CCCN1CCNS(C)(=O)=O (stereo not given) | -3.72 |
| Cc1nccc(CNc2cc(N3CCCC3CO)ncn2)n1 (stereo not given) | -14 |
| O=C(NCC1CC1)c1ccc(NC(=O)c2ccco2)cc1 | 7.91 |
| Cc1cnc(-c2nc(C3CCCN(Cc4cccs4)C3)no2)cn1 (stereo not given) | 1.33 |
| Cc1cc(C2CCCCN2C(=O)CN2CC3(CCNCC3)OC2=O)no1 (stereo not given) | 8.69 |
| O=C(Cn1cnc(NC(=O)CC2CCCC2)n1)NCc1ccccc1 | -4.1 |
| Cc1nc(N(C)C)nc(C)c1NS(=O)(=O)c1ccc(F)cc1F | -3.58 |
| c1cc2nc(C3CCN(CC4CC4)CC3)nn2cc1N1CCCC1 | -8.13 |
| Cc1ccc(C(=O)N2CCN(c3ncnc4nc(N)ccc34)CC2)cc1 | 8.88 |
| CCC1=N[C@@]2(CC[C@@H]3CN(S(=O)(=O)CC(C)C)C[C@@H]32)C(=O)N1C | 5.24 |
| CC(NC(=O)NCCNc1ccccn1)c1cccs1 (stereo not given) | 1.48 |
| CS(=O)(=O)N1CCC2(COCc3cnc(-c4ccccc4)nc32)C1 (stereo not given) | 1.22 |
| Cc1nn(-c2ccccc2)c(C)c1CNC(=O)NC1CC1 | 7.59 |
| CCNC(=O)NCc1ccnc(N(C)C)n1 | -0.786 |
| O=C(c1ccncc1)N1CCC2(CC1)CCN(C(=O)c1cccnc1)C2 | -93 |
| c1ccc(N2CCCC3(COCCN(c4nccs4)C3)C2)nc1 (stereo not given) | -8.89 |
| O=C(c1ccncc1)N1CCCn2c(CN3CCCCC3)nnc2C1 | -5.77 |

| SMILES | cytotoxicity at 10 µM [%] |
| --- | --- |
| c1cnc(-c2nc(CN3CCN(CC4CC4)CC3)cs2)nc1 | -10.1 |
| CCN(CCO)C(=O)Nc1ccc(OCCOC)nc1 | -5.71 |
| CCn1cc(CNC2CC(=O)N(CCc3cccc(Cl)c3)C2)cn1 (stereo not given) | -8.54 |
| O=S(=O)(NCC1(c2cccs2)CCOCC1)c1cccnc1 | -3.51 |
| Cn1c(C2CC2)nc2cc(NC(=O)C3(O)CCCC3)ccc21 | 2.84 |
| O=C1CO[C@H]2CN(Cc3cccc4[nH]ccc34)C[C@@H]2N1C1CCOCC1 | -17.3 |
| Cc1cc(NC(=O)CN2CCC(N3CCNC3=O)CC2)on1 | 2.99 |
| CNC(=O)c1cccnc1N1CCN(C/C=C/c2ccccc2)CC1 | -9.23 |
| CN(Cc1nccn1CC(F)(F)F)C(=O)c1ccc2c(c1)OCO2 | 1.09 |
| COCCc1ncc(CN2CCCC(C(=O)c3ccccc3)C2)cn1 (stereo not given) | -1.38 |
| CCN(CC)C(=O)Nc1cccc(Oc2ccccn2)c1 | 8.12 |
| CNC(=O)CCCNCc1c(C(C)C)nn(C)c1N(C)C | -12.7 |
| O=C(CC1CCCC1)NCCS(=O)(=O)N1CCN(c2ccccn2)CC1 | 0.766 |
| Cc1cccc(CN2C[C@H]3OC(=O)N(CCCN4CCOCC4)[C@H]3C2)n1 | -6.85 |
| Cc1cccc(C)c1Oc1ncccc1CNC(=O)C1COC(=O)N1 (stereo not given) | -4.65 |
| CCCC1(NC(=O)C(c2ccc(F)cc2)N(C)C)CC1 (stereo not given) | -37.1 |
| CS(=O)(=O)N1CCC(NC(=O)COc2ccc(Br)cc2Cl)CC1 | 3.25 |
| O=C(C[S+]([O-])Cc1cccc(C(F)(F)F)c1)NC1CCCC1 (stereo not given) | 7.72 |
| Cn1cc(C2CC(=O)NC23CCN(C(=O)Cc2ccccn2)CC3)cn1 (stereo not given) | 5.06 |
| CN(C)C(=O)COCc1cncc2c1CCN(Cc1nccn1C)C2 | -7.61 |
| CC(=O)N1CC(=O)N(c2cnn(C)c2)CC12CCN(Cc1cccs1)C2 (stereo not given) | 2.26 |
| OCCN(Cc1cccnc1)c1ccc(Cl)cn1 | 31.9 |

| SMILES | cytotoxicity at 10 µM [%] |
| --- | --- |
| CCCn1nnnc1COc1cc(OC)ccc1C(=O)OC | -2.04 |
| Cc1cc(C)n(CC(C)CNC(=O)N(C)Cc2cc(C)on2)n1 (stereo not given) | -10.2 |
| CC(=O)N1CCc2nnc(C3CCCCN3CC3CC3)n2CC1 (stereo not given) | -15.4 |
| N#Cc1ccc(OC2CCN(C(=O)c3cncc(Br)c3)CC2)nc1 | 3.05 |
| CC(CCN(C)C)NC(=O)N1CCSC(C)(C)C1 (stereo not given) | 5.4 |
| O=c1c2cc3c(cc2nnn1Cc1cccc(F)c1)OCCO3 | 6.39 |
| c1ccc2oc(CCCN3CCCC3Cn3cncn3)nc2c1 (stereo not given) | -1.42 |
| CCCc1n[nH]c(C2CN(CCCS(C)(=O)=O)CCO2)n1 (stereo not given) | -2.38 |
| CS(=O)(=O)c1cnc(CC2CC2)nc1C1CCCNC1 (stereo not given) | -33.5 |
| COC(=O)NCC(=O)N1CCCCC1c1nc2cc(F)ccc2[nH]1 (stereo not given) | -1.41 |
| Cc1cc(Cl)ccc1-n1ncc(C(=O)NCC2COC(C)(C)O2)c1N (stereo not given) | -2.25 |
| COc1cccc(CC2(C(=O)O)CCN(c3ccc(Cl)cn3)CC2)c1 | -14 |
| Cn1ncnc1CNC1CCCc2cc(F)ccc21 (stereo not given) | -5.62 |
| CN(Cc1cnn(C)c1)C(=O)C(c1ccccc1)N1CCSCC1 (stereo not given) | 5.21 |
| O=C1NC(c2ccccc2)=N[C@@]12CC[C@@H]1CN(S(=O)(=O)C3CC3)C[C@@H]12 | 9.91 |
| Cc1nc(C)c(C(=O)Nc2cnn(CC(=O)NC3CCCC3)c2)s1 | -3.33 |
| CC(C)C(C)N(C(=O)c1cc2c([nH]c1=O)CCCC2=O)C1CC1 (stereo not given) | -3.45 |
| CC(NCc1ccccn1)c1cc2c(cc1Br)OCCO2 (stereo not given) | 2.65 |
| COCc1cccc(C(=O)N2CCN(C3=NCC(C)(C)S3)CC2)c1 | 4.65 |
| COc1c(CNCc2cccnc2N2CCOCC2)c(C)nn1C | -151 |
| Cc1cnn(C2CCCN(C(=O)CCc3ccncc3)C2)c1 (stereo not given) | -10.7 |
| COc1cc(N2CCC3(CCCN(Cc4ccccn4)C3)C2)ncn1 (stereo not given) | -88.6 |

| SMILES | cytotoxicity at 10 µM [%] |
| --- | --- |
| CCC1CCC(N(Cc2cc(=O)n(C)c(=O)n2C)C2CC2)CC1 (stereo not given) | 22.6 |
| CCOC(=O)NC(CNC(=O)c1ccccn1)CC(C)C (stereo not given) | 10.2 |
| CCC(C)N(Cc1cccnc1)C(=O)c1ccc(F)c(O)c1 (stereo not given) | 1.87 |
| CC(O)CN(C)C(=O)CCNC(=O)OC(C)(C)C (stereo not given) | -5.32 |
| CCC(C)Sc1ncc(-c2c(C#N)c(N)nc3c2COCC3)cn1 (stereo not given) | 15.1 |
| COCCN(Cc1ccoc1)C(=O)c1ccc(Cl)s1 | 12.3 |
| CCC(C)C(=O)N(CC(=O)OC)c1cccc(C)n1 (stereo not given) | -4.31 |
| Cc1nc(CN2CCC(CNC(=O)C3CCOC3)CC2)oc1C (stereo not given) | 0.0966 |
| CCC(C(=O)NC(C)(C)C)n1cccc(OC)c1=O (stereo not given) | -1.04 |
| CC(O)CC(C)(C)CNC(=O)NCc1cccc(-n2ccnc2)c1 (stereo not given) | -3.34 |
| NC(=O)N1CCCN(C2CCc3ccc(F)cc32)CC1 (stereo not given) | 3.93 |
| O=C1CO[C@@H]2CN(Cc3cccs3)C[C@H]2N1Cc1ccncc1 | 2.08 |
| O=C(NCc1ccccc1CN1CCC(O)CC1)Nc1cccnc1 | -8.8 |
| CCN(Cc1c(C)nn(CC)c1C)S(=O)(=O)c1cnn(C)c1C | 9.65 |
| COc1ccccc1OC1(C(=O)O)CCN(c2ncccc2F)CC1 | -12.9 |
| CC(C)N(C)Cc1cnc2n1CCN(Cc1ccc(F)cc1)C2 | 1.44 |
| COC1CCN(c2ccc(NC(=O)C3CC3)cc2C(F)(F)F)CC1 | 39.5 |
| Cc1ccc(C)c(-n2ncc(C(=O)N(C)CCc3ccccn3)c2N)c1 | -1.57 |
| O=C(c1ccncc1)N1CC[C@H]2[C@H]1CCN2S(=O)(=O)C1CC1 | -126 |
| NS(=O)(=O)c1cnc(NCC2(c3cccc(F)c3)CCOCC2)s1 | -5.71 |
| CCS(=O)(=O)N1CCc2nc(C3CCN(C(=O)C4CC4)C3)nc(O)c2C1 (stereo not given) | -25.9 |
| CC(C)CN1CCC(C(=O)NCCNC(=O)c2ccco2)CC1 | -5.18 |
